Drawing on ChEMBL document CHEMBL1821659, “N-Benzyl-3-sulfonamidopyrrolidines are a New Class of Bacterial DNA Gyrase Inhibitors” (ACS Med Chem Lett, 2011), this text covers MIC, IC50 and Activity for five compounds.

≈ marks a conversion by molar mass, not a printed value. Calls of active or inactive are those of the source. The calls are words filed in the database; no cut-off is given here.

Usually MIC stands for the lowest concentration that inhibits growth of the organism. A word on the IC50: it is the concentration at which inhibition is half-maximal.

Assay [1] deals with Escherichia coli. The assay is described as follows: Antimicrobial activity against Escherichia coli BW25113 delta tolC after 14 hrs by microdilution method. The class given is functional. The essentials:
(§1)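 MIC determined in the E. coli BW25113 ΔtolC drug-pump knockout, which lacks a functional AcrAB-TolC multidrug efflux pump. The pump inhibitor was applied only to the wild-type strains.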
Background: In broth dilution the organism is exposed to a series of concentrations in liquid medium.

For assay [2], the system named is Escherichia coli. The assay is described as follows: Antimicrobial activity against Escherichia coli BW25113 delta tolC after 14 hrs by macrodilution method. It is filed as functional. The essentials: as §1
Assay [3] is described as follows: Inhibition of Escherichia coli DNA gyrase assessed as DNA supercoiling using pUC19 as substrate after 30 mins by agarose gel electrophoresis. The essentials: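 Gel-based supercoiling assay on pUC19. Supercoiled, linear and relaxed pUC19 were run as marker lanes. Test compounds were applied at a range of μM concentrations.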
Assay [4] has as its system Escherichia coli. Description: Antimicrobial activity against Escherichia coli BW25113 after 14 hrs by microdilution method in presence of efflux pump inhibitor 60 uM MC-207,110. It is filed as functional. To be noted: BW25113, 14 h.
Assay [5] deals with Pseudomonas aeruginosa. Description: Antimicrobial activity against Pseudomonas aeruginosa K after 16 hrs by microdilution method in presence of efflux pump inhibitor 60 uM MC-207,110. The class given is functional.
In assay [6] the test system is Salmonella enterica. The assay is described as follows: Antimicrobial activity against Salmonella enterica ATCC 19585 after 14 hrs by microdilution method in presence of efflux pump inhibitor 60 uM MC-207,110. It is filed as functional. To be noted: ATCC 19585, 14 h.
In assay [7] the test system is Escherichia coli. Description: Antimicrobial activity against Escherichia coli BW25113 after 14 hrs by macrodilution method in presence of efflux pump inhibitor 60 uM MC-207,110. The class given is functional. To be noted: BW25113, 14 h. The essentials:
(§2)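 Run on wild-type strains, with 60 μM of the efflux pump inhibitor MC-207,110 added to potentiate compound activity.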

For assay [8], the system named is Pseudomonas aeruginosa. The assay is described as follows: Antimicrobial activity against Pseudomonas aeruginosa K after 16 hrs by macrodilution method in presence of efflux pump inhibitor 60 uM MC-207,110. The class given is functional. The essentials: as §2
Assay [9] relates to Salmonella enterica. Description: Antimicrobial activity against Salmonella enterica ATCC 19585 after 14 hrs by macrodilution method in presence of efflux pump inhibitor 60 uM MC-207,110. It is filed as functional. To be noted: ATCC 19585, 14 h. The essentials: as §2
Assay [10] deals with Staphylococcus aureus. Description: Antimicrobial activity against Staphylococcus aureus FRI 100 after 14 hrs by macrodilution method. The class given is functional. To be noted: FRI 100, 14 h.
The test system of assay [11] is Streptococcus pneumoniae. The assay is described as follows: Antimicrobial activity against Streptococcus pneumoniae ATCC 10813 after 24 hrs by macrodilution method. To be noted: ATCC 10813, 24 h. It is filed as functional.
Assay [12] relates to Enterococcus faecalis. Description: Antimicrobial activity against Enterococcus faecalis 1131 after 14 hrs by macrodilution method. It is filed as functional. To be noted: Enterococcus faecalis, 1131, 14 h.
For assay [13], the system named is Staphylococcus aureus. Description: Antimicrobial activity against Staphylococcus aureus FRI 100 in presence of reserpine after 14 hrs. The class given is functional, organism-based.
For assay [14], the system named is Enterococcus faecalis. The assay is described as follows: Antimicrobial activity against Enterococcus faecalis 1131 after 14 hrs. The class given is functional, organism-based.
For assay [15], the system named is Enterococcus faecalis. The assay is described as follows: Antimicrobial activity against Enterococcus faecalis 1131 in presence of reserpine after 14 hrs. The class given is functional, organism-based.
The subject of assay [16] is Nucleic Acid. Description: Induction of DNA damage at Escherichia coli supercoiled pUC19 bound to DNA gyrase assessed as dsDNA breaks in the absence of ATP at =<3.3 mM after 1 hrs by agarose gel electrophoresis. It is filed as nucleic-acid assay.
In assay [17] the test system is Streptococcus pneumoniae. Description: Antimicrobial activity against Streptococcus pneumoniae ATCC 10813 after 24 hrs by microdilution method. It is filed as functional. To be noted: ATCC 10813, 24 h.

With `Cc1ccc(F)cc1S(=O)(=O)N[C@H]1CCN(Cc2ccc(OC(C)C)cc2)C1`, the MIC in assay [1] and in assay [2] was 140 µM (≈ 56.9 µg/mL) throughout. The half-maximal inhibitory concentration (IC50) in assay [3] was found to be 40800 nM.

Turning to `Cc1ccc(F)cc1S(=O)(=O)NC1CCN(Cc2ccc(-c3ccccc3)cc2)C1` (stereo not drawn) [GYRAMIDE C], the minimal inhibitory concentration (MIC) in assay [1] amounted to 2.5 µM (≈ 1.06 µg/mL); in assay [4], 20 µM; in assay [5], 20 µM; in [6] it was 10 µM; in assay [2], 2.5 µM (≈ 1.06 µg/mL); in assay [7], 20 µM. Besides, the MIC in assay [8] is 20 µM; in [9], 10 µM; in assay [10] it was 20 µM (≈ 8.49 µg/mL); in [11], 10 µM (≈ 4.25 µg/mL); in assay [12], more than 160 µM. The result in assay [13], in assay [14] and in assay [15] was inactive. Besides, in assay [3], the IC50 is 1100 nM.

As to `Cc1ccc(F)cc1S(=O)(=O)NC1CCN(Cc2ccc(OC(C)C)cc2)C1` (stereo not drawn), the result in assay [13], in [14], in assay [15] and in [16] was inactive.

With `Cc1ccc(F)cc1S(=O)(=O)N[C@@H]1CCN(Cc2ccc(OC(C)C)cc2)C1`, the minimum inhibitory concentration (MIC) in assay [4] is 40 µM; in [5] it was 80 µM; in [6], 80 µM; in [17] it was 160 µM (≈ 65 µg/mL); in [2], 10 µM (≈ 4.07 µg/mL); in assay [7] it was 40 µM. In addition, the MIC in [8] is 80 µM; in assay [9], 80 µM; in assay [10], more than 160 µM; in [11], 160 µM (≈ 65 µg/mL); in [12], more than 160 µM. Also, in assay [3], the 50% inhibitory concentration (IC50) was 3300 nM.

Take `Cc1ccc(F)cc1S(=O)(=O)NC1CCN(Cc2ccc(CC(C)C)cc2)C1` (stereo not drawn) [GYRAMIDE B]: the minimum inhibitory concentration (MIC) is 40 µM in assay [4]; 40 µM in assay [5]; 20 µM in assay [6]; 5 µM (≈ 2.02 µg/mL) in [2]; 40 µM in assay [7]; 40 µM in assay [8]. Also, the MIC was 20 µM in assay [9], 80 µM (≈ 32.4 µg/mL) in [10], 20 µM (≈ 8.09 µg/mL) in [11] and more than 160 µM in assay [12]. Besides, the outcome in assay [13], in [14] and in assay [15] was inactive. Also, the IC50 in assay [3] is 700 nM.
